In ChEMBL document CHEMBL1131440, “Synthesis and potent antifolate activity and cytotoxicity of B-ring deaza analogues of the nonpolyglutamatable dihydrofolate reductase inhibitor Nalpha-(4-amino-4-deoxypteroyl)-Ndelta-hemiphthaloyl- L-ornithine (PT523)” (J Med Chem, 1998):

Columns and labels:
Dihydrofolate reductase = target: T1, Dihydrofolate reductase (Homo sapiens, UniProt P00374); assay: Compound was evaluated for the inhibition of Dihydrofolate reductase at concentration ranged from 0.15-0.50 uM
T1 sequence (P00374 whole entry): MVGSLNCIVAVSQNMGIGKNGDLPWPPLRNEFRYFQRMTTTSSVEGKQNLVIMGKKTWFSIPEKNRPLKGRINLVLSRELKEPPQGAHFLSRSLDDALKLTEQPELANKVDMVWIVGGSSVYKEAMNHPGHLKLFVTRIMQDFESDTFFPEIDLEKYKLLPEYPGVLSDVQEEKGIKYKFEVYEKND

[1] = Compound was tested for in vitro antitumor activity, using SCC25 human head and neck squamous carcinoma cells; assay type: functional; settings: SCC-25
How it was run: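 Clonogenic assay: SCC25 cells exposed to graded drug concentrations for 72 h at 37 °C, 5% CO2, in DMEM with 10% FBS and hydrocortisone ([…]). Then replated as single cells at drug-dependent densities and grown in drug-free medium 10-14 days. Colonies stained with crystal violet; only colonies of ≥50 cells scored. IC50 is mean ± SD of ≥3 assays on different days.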

Malme-3M = assay: Compound was evaluated for in vitro activity against MALME-3M Melanoma cell lines (Human tumor cells ); assay type: functional, cell-based
How it was run: (§1)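 NCI Developmental Therapeutics Program human tumor cell panel; drug exposure in 96-well plates for the last 48 h of a 72-h incubation, then cells stained for total protein with sulforhodamine B per the standard NCI protocol. Data supplied by NCI.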

U-251 = assay: Compound was evaluated for in vitro activity against U251 CNS cell lines (Human tumor cells ); assay type: functional, cell-based; how it was run: as §1
IGROV-1 = assay: Compound was evaluated for in vitro activity against IGROV1 Ovary cell lines (Human tumor cells ); assay type: functional, cell-based; how it was run: as §1
LOX IMVI = assay: Compound was evaluated for in vitro activity against LOXIMV1 Melanoma cell lines (Human tumor cells ); assay type: functional, cell-based
How it was run: (§2)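 Total protein then stained with sulforhodamine B following the standard NCI protocol. Data supplied by the NCI Developmental Therapeutics Program.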

BT-549 = assay: Compound was evaluated for in vitro activity against BT-549 breast cancer cell lines (Human tumor cells ); assay type: functional, cell-based; how it was run: as §1
EKVX = assay: Compound was evaluated for in vitro activity against EKVX lung cancer cell lines (Human tumor cells ); assay type: functional, cell-based; how it was run: as §1
UACC-62 = assay: Compound was evaluated for in vitro activity against UACC-62 Melanoma cell lines (Human tumor cells ); assay type: functional, cell-based; how it was run: as §1
MOLT-4 = assay: Compound was evaluated for in vitro activity against MOLT-4 leukemia cell lines (Human tumor cells ); assay type: functional, cell-based; how it was run: as §1
HCC 2998 = assay: Compound was evaluated for in vitro activity against HCC2998 Colon cell lines (Human tumor cells ); assay type: functional, cell-based; how it was run: as §1
NCI-H522 = assay: Compound was evaluated for in vitro activity against NCI-H522 lung cancer cell lines (Human tumor cells ); assay type: functional, cell-based; how it was run: as §1
NCI-H460 = assay: Compound was evaluated for in vitro activity against NCI-H460 lung cancer cell lines (Human tumor cells ); assay type: functional, cell-based; how it was run: as §1
MDA-MB-435 = assay: Compound was evaluated for in vitro activity against MDA-MB-435 breast cancer cell lines (Human tumor cells ); assay type: functional, cell-based; how it was run: as §1
OVCAR-3 = assay: Compound was evaluated for in vitro activity against OVCAR-3 Ovary cell lines (Human tumor cells ); assay type: functional, cell-based; how it was run: as §2
SK-MEL-28 = assay: Compound was evaluated for in vitro activity against SK-MEL28 Melanoma cell lines (Human tumor cells ); assay type: functional, cell-based; how it was run: as §1
A498 = assay: Compound was evaluated for in vitro activity against A498 kidney cell lines (Human tumor cells ); assay type: functional, cell-based; how it was run: as §1
KM12 = assay: Compound was evaluated for in vitro activity against KM-12 Colon cell lines (Human tumor cells ); assay type: functional, cell-based; how it was run: as §1
RPMI-8226 = assay: Compound was evaluated for in vitro activity against RPMI-8226 leukemia cell lines (Human tumor cells ); assay type: functional, cell-based; how it was run: as §1
TK-10 = assay: Compound was evaluated for in vitro activity against TK-10 kidney cell lines (Human tumor cells ); assay type: functional, cell-based; how it was run: as §1
Hs-578T = assay: Compound was evaluated for in vitro activity against Hs 578.T breast cancer cell lines (Human tumor cells ); assay type: functional, cell-based; how it was run: as §1
SNB- = assay: Compound was evaluated for in vitro activity against […] CNS cell lines (Human tumor cells ); assay type: functional, cell-based; how it was run: as §1
PC-3 = assay: Compound was evaluated for in vitro activity against PC-3 prostate cell lines (Human tumor cells ); assay type: functional, cell-based; how it was run: as §1
A549 = assay: Compound was evaluated for in vitro activity against A549/ATCC lung cancer cell lines (Human tumor cells )
SR = assay: Compound was evaluated for in vitro activity against SR leukemia cell lines (Human tumor cells ); assay type: functional, cell-based; how it was run: as §1
MCF7 = assay: Compound was evaluated for in vitro activity against MCF-7 breast cancer cell lines (Human tumor cells ); assay type: functional, cell-based; how it was run: as §2
HCT-116 = assay: Compound was evaluated for in vitro activity against HCT116 Colon cell lines (Human tumor cells ); assay type: functional, cell-based; how it was run: as §1
786-0 = assay: Compound was evaluated for in vitro activity against 786-0 kidney cell lines (Human tumor cells ); assay type: functional, cell-based; how it was run: as §1
SK-MEL-2 = assay: Compound was evaluated for in vitro activity against SK-MEL-2 Melanoma cell lines (Human tumor cells ); assay type: functional, cell-based; how it was run: as §1
HOP-92 = assay: Compound was evaluated for in vitro activity against HOP-92 lung cancer cell lines (Human tumor cells ); assay type: functional, cell-based; how it was run: as §1
RXF 393 = assay: Compound was evaluated for in vitro activity against RXF-393 kidney cell lines (Human tumor cells ); assay type: functional, cell-based; how it was run: as §1
OVCAR-4 = assay: Compound was evaluated for in vitro activity against OVCAR-4 Ovary cell lines (Human tumor cells ); assay type: functional, cell-based; how it was run: as §1
SF-539 = assay: Compound was evaluated for in vitro activity against SF-539 CNS cell lines (Human tumor cells ); assay type: functional, cell-based; how it was run: as §2
CCRF-CEM = assay: Compound was evaluated for in vitro activity against CCRF-CEM leukemia cell lines (Human tumor cells ); assay type: functional, cell-based; how it was run: as §1
SF-295 = assay: Compound was evaluated for in vitro activity against SF-295 CNS cell lines (Human tumor cells ); assay type: functional, cell-based; how it was run: as §1
DU-145 = assay: Compound was evaluated for in vitro activity against DU-145 prostate cell lines (Human tumor cells ); assay type: functional, cell-based; how it was run: as §1
OVCAR-8 = assay: Compound was evaluated for in vitro activity against OVCAR-8 Ovary cell lines (Human tumor cells ); assay type: functional, cell-based; how it was run: as §1
ACHN = assay: Compound was evaluated for in vitro activity against ACHN kidney cell lines (Human tumor cells ); assay type: functional, cell-based; how it was run: as §1
SK-MEL-5 = assay: Compound was evaluated for in vitro activity against SK-MEL-5 Melanoma cell lines (Human tumor cells ); assay type: functional, cell-based; how it was run: as §1
UACC-257 = assay: Compound was evaluated for in vitro activity against UACC-257 Melanoma cell lines (Human tumor cells ); assay type: functional, cell-based; how it was run: as §1
SF-268 = assay: Compound was evaluated for in vitro activity against SF-268 CNS cell lines (Human tumor cells ); assay type: functional, cell-based; how it was run: as §1
NCI-H23 = assay: Compound was evaluated for in vitro activity against NCI-H23 lung cancer cell lines (Human tumor cells ); assay type: functional, cell-based; how it was run: as §1
K562 = assay: Compound was evaluated for in vitro activity against K562 leukemia cell lines (Human tumor cells ); assay type: functional, cell-based; how it was run: as §1
T47D = assay: Compound was evaluated for in vitro activity against T-47D breast cancer cell lines (Human tumor cells ); assay type: functional, cell-based; how it was run: as §1
M14 = assay: Compound was evaluated for in vitro activity against M14 Melanoma cell lines (Human tumor cells ); assay type: functional, cell-based; how it was run: as §1
HL-60 = assay: Compound was evaluated for in vitro activity against HL-60(TB) leukemia cell lines (Human tumor cells ); assay type: functional, cell-based; how it was run: as §1
COLO 205 = assay: Compound was evaluated for in vitro activity against COLO 205 Colon cell lines (Human tumor cells ); assay type: functional, cell-based; how it was run: as §2
OVCAR-5 = assay: Compound was evaluated for in vitro activity against OVCAR-5 Ovary cell lines (Human tumor cells ); assay type: functional, cell-based; how it was run: as §1
HCT-15 = assay: Compound was evaluated for in vitro activity against HCT-15 Colon cell lines (Human tumor cells ); assay type: functional, cell-based; how it was run: as §1
NCI-H226 = assay: Compound was evaluated for in vitro activity against NCI-H226 lung cancer cell lines (Human tumor cells ); assay type: functional, cell-based; how it was run: as §1
NCI/ADR-RES = assay: Compound was evaluated for in vitro activity against NCI/ADR-RES breast cancer cell lines (Human tumor cells ); assay type: functional, cell-based; how it was run: as §2

Nc1nc(N)c2c(Cl)c(CNc3ccc(C(=O)NC(CCCNC(=O)c4ccccc4C(=O)O)C(=O)O)cc3)ccc2n1 (stereo not given)
Ki (Dihydrofolate reductase): 0.00011 nM
IC50 [1]: 0.33 nM

Cc1c(CNc2ccc(C(=O)NC(CCCNC(=O)c3ccccc3C(=O)O)C(=O)O)cc2)cnc2nc(N)nc(N)c12 (stereo not given)
IC50 (Malme-3M): 47 nM
IC50 (U-251): 3.6 nM
IC50 (IGROV-1): 0.52 nM
IC50 (LOX IMVI): < 0.1 nM
IC50 (BT-549): > 1000 nM
IC50 (EKVX): 2.5 nM
IC50 (UACC-62): 0.4 nM
IC50 (MOLT-4): 0.57 nM
IC50 (HCC 2998): 0.9 nM
IC50 (NCI-H522): 1.5 nM
Ki (Dihydrofolate reductase): 0.0004 nM
IC50 (NCI-H460): 0.38 nM
IC50 (MDA-MB-435): 0.6 nM
IC50 (OVCAR-3): 17 nM
IC50 (SK-MEL-28): 190 nM
IC50 (A498): > 1000 nM
IC50 (KM12): 0.52 nM
IC50 (RPMI-8226): 0.84 nM
IC50 (TK-10): > 1000 nM
IC50 (Hs-578T): 100 nM
IC50 (SNB-): 2.2 nM
IC50 [1]: 0.72 nM
IC50 (PC-3): < 0.1 nM
IC50 (A549): 0.42 nM
IC50 (SR): 0.45 nM
IC50 (MCF7): 0.7 nM
IC50 (HCT-116): 0.58 nM
IC50 (786-0): < 0.1 nM
IC50 (SK-MEL-2): > 1000 nM
IC50 (HOP-92): > 1000 nM
IC50 (RXF 393): 380 nM
IC50 (OVCAR-4): > 1000 nM
IC50 (SF-539): 0.46 nM
IC50 (CCRF-CEM): 0.57 nM
IC50 (SF-295): 0.59 nM
IC50 (DU-145): < 1 nM
IC50 (OVCAR-8): 0.32 nM
IC50 (ACHN): 0.39 nM
IC50 (SK-MEL-5): 0.64 nM
IC50 (UACC-257): 470 nM
IC50 (SF-268): 0.36 nM
IC50 (NCI-H23): 1.5 nM
IC50 (K562): < 0.1 nM
IC50 (T47D): > 1000 nM
IC50 (M14): 0.66 nM
IC50 (HL-60): < 1 nM
IC50 (COLO 205): 6.7 nM
IC50 (OVCAR-5): 200 nM
IC50 (HCT-15): 0.45 nM
IC50 (NCI-H226): 0.62 nM
IC50 (NCI/ADR-RES): 0.3 nM

CN(Cc1cnc2nc(N)nc(N)c2n1)c1ccc(C(=O)N[C@@H](CCC(=O)O)C(=O)O)cc1 [METHOTREXATE]
IC50 (Malme-3M): > 1000 nM
IC50 (U-251): 63 nM
IC50 (IGROV-1): 65 nM
IC50 (BT-549): > 1000 nM
IC50 (EKVX): > 1000 nM
IC50 (MOLT-4): 28 nM
IC50 (HCC 2998): 110 nM
IC50 (NCI-H522): 450 nM
IC50 (MDA-MB-435): > 1000 nM
IC50 (SK-MEL-28): > 1000 nM
IC50 (A498): > 1000 nM
IC50 (KM12): 33 nM
IC50 (RPMI-8226): 33 nM
IC50 (TK-10): > 1000 nM
IC50 (Hs-578T): > 1000 nM
IC50 (SNB-): > 1000 nM
IC50 [1]: 15 nM
IC50 (PC-3): 27 nM
IC50 (A549): 33 nM
IC50 (SR): 33 nM
IC50 (SK-MEL-2): > 1000 nM
IC50 (HOP-92): > 1000 nM
IC50 (RXF 393): > 1000 nM
IC50 (OVCAR-4): > 1000 nM
IC50 (CCRF-CEM): 29 nM
IC50 (SF-295): 36 nM
IC50 (DU-145): 45 nM
IC50 (UACC-257): 790 nM
IC50 (K562): 26 nM
IC50 (T47D): > 1000 nM
IC50 (M14): 32 nM
IC50 (HL-60): 39 nM
IC50 (COLO 205): 870 nM
IC50 (OVCAR-5): 980 nM
IC50 (NCI-H226): > 1000 nM

Cc1c(CNc2ccc(C(=O)NC(CCCNC(=O)c3ccccc3C(=O)O)C(=O)O)cc2)ccc2nc(N)nc(N)c12 (stereo not given)
Ki (Dihydrofolate reductase): 0.0001 nM
IC50 [1]: 0.44 nM
